# High-throughput results: PubChem BioAssay, several laboratories
# A selection: hits, their analogues and other compounds. The true share with any hit is near 0.95%.
# ARFGAP1 inh – rat ARFGAP1 inhibition | Q62848 | Arfgap1-stimulated ARF1 GTP hydrolysis, GDP FP detection | inhibition, % at 16.5 µM | hit rate 0.26% among 360,000;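 active = inhibition above a per-plate limit, mean inhibition of low control wells plus 3 SD, cut at about 25% in these data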;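 note: 0% = DMSO wells with enzyme and 100% = wells lacking Arfgap1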
#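 System: truncated rat Arfgap1 GAP domain / Medium: HEPES-based buffer, pH 7.5 / Also added: N-terminally truncated human ARF1-GTP substrate / Incubation: enzyme reaction 120 min at 25 °C after 20 min preincubation / Measured by: FP of antibody-bound GDP Alexa 633 tracer, ex 620/em 688 nm / Replicates: singlicate, each compound tested once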
# CSN deneddyl inh – blocks human CSN-mediated cullin deneddylation; AID 651999; hit rate 0.38% among 360,000; Q92905; inhibition, % at 12.5 µM; Purified CSN, SCF-Nedd8-OG deneddylation, fluorescence polarization;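 active = pattern-corrected inhibition above about 35%, with an unprinted fluorescence ratio check between 0.5 and 1.5, limit read from the data, passing the limit was not always enough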;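 note: 0% = enzyme with substrate and 100% = substrate without enzyme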
#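 Assay system: purified human Csn5 enzyme expressed in HEK293T cells; Input: 0.24 nM Csn5 enzyme, final concentration; Reagent: 10 nM SCFSkp2-Nedd8OG; Compound dosing: 12.5 µM single point; Times: reaction 90 min, room temperature; Technique: fluorescence polarization readout.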
# HNF4A DNA FP – change in binding of human HNF4 alpha to DNA. P41235. HNF4a-FITC DNA binding, fluorescence polarization, 1 h. activity change, % at 10 µM. hit rate 0.3% among 360,000. AID 1224865; in the data active = activity change above about 30%, passing the limit was not always enough
# ASAP1 inh – ASAP1 ArfGAP inhibition; hit rate 0.19% among 360,000; ASAP1-stimulated ARF1 GTP hydrolysis, GDP FP detection; inhibition, % at 16.5 µM; in the data active = inhibition above about 25%;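 note: 0% = vehicle with enzyme and substrate and 100% = no enzyme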
# CSN5 deneddyl – validation of inhibitors of human CSN-mediated cullin deneddylation; shares compounds with CSN deneddyl inh; hit rate 62% among 540; inhibition, % at 16.6 µM; AID 720654; Csn5 deneddylation of SCF-Nedd8OG, fluorescence polarization, 90 min; in the data active = inhibition above about 50%;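 note: 0% = DMSO with enzyme and 100% = no enzyme wells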
# MMP2 cntr CSN – counter-screen for CSN deneddylation inhibitors: human MMP-2 inhibition | shares compounds with CSN deneddyl inh | recombinant MMP-2, FRET substrate fluorescence, 60 min | inhibition, % at 16.6 µM | hit rate 33% among 540;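 active = corrected plate-normalized z-score of 5 or more, or -5 or less, or inhibition of 15% or more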;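 note: plate controls were DMSO wells with enzyme for no effect and buffer wells lacking MMP-2 for full effect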
# Thrombin cntr – counter-screen for CSN deneddylation inhibitors: bovine thrombin inhibition; AID 720656; bovine thrombin cleavage of Ub4-pepOG, fluorescence polarization; shares compounds with CSN deneddyl inh; inhibition, % at 16.6 µM; hit rate 49% among 540;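 active = inhibition at or above a set limit, with a fluorescence interference ratio between 0.5 and a set maximum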
# Target sequence (P00735 whole entry, looked up): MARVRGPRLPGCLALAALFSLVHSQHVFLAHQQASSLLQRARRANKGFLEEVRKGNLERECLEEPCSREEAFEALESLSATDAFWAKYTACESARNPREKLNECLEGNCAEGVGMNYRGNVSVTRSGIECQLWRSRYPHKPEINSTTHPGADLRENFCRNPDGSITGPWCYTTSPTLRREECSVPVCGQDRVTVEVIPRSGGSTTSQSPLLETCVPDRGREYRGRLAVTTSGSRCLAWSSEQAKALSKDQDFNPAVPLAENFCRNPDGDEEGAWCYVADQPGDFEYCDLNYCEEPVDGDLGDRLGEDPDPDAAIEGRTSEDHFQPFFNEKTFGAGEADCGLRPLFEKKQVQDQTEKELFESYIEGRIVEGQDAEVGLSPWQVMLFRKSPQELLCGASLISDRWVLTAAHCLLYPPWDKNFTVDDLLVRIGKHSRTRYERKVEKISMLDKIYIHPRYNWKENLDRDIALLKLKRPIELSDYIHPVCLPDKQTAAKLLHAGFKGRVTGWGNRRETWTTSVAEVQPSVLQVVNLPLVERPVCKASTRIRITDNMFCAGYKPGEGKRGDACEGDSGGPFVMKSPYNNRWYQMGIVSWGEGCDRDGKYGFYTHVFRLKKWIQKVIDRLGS
# * = called active by the depositor; . = no result shown.
SMILES,ARFGAP1 inh,CSN deneddyl inh,HNF4A DNA FP,ASAP1 inh,CSN5 deneddyl,MMP2 cntr CSN,Thrombin cntr
O=C(NC[C@@H]1CCCO1)c1cccc2c1C(=O)c1ccc(N3CCOCC3)cc1S2(=O)=O,2.2,11.3,20.9,-0.3,.,.,.
CCCCN(C)CC(O)Cn1cc(/C=C/C(=O)c2cccs2)c2ccccc21 (stereo not drawn),.,41.2*,24.1,.,67.4*,-6.8,32.0*
Cc1ccc(N2C(=O)[C@@H]3[C@H](C2=O)C2c4ccccc4C=CN2[C@@H]3C(=O)c2ccco2)c(C)c1 (stereo partly drawn),4.5,3.9,-6.0,12.0,.,.,.
CC(C)(C)c1ccc(Cn2c(=N)n(CC(O)c3ccco3)c3ccccc32)cc1 (stereo not drawn),.,67.8*,31.1,.,92.3*,-5.7,2.1
Cc1cc(/C=C2\SC(=S)N(Cc3ccco3)C2=O)c(C)n1-c1cccnc1,-1.7,79.4*,119.6,8.7,.,-7.3,-50.4
Cc1c2cnn(CC(=O)Nc3c(F)c(F)cc(F)c3F)c(=O)c2c(C)n1Cc1ccccc1F,-2.0,62.1*,-52.6,-5.0,2.3,7.1,13.3
COc1cc(/C=C2\SC(=S)N(NC(=O)c3ccccc3O)C2=O)ccc1O,-10.1,50.2*,41.2*,5.0,58.0*,-5.4,62.5*
O=[N+]([O-])c1ccc(N/N=C/c2c[nH]c3ccccc23)c(S(=O)(=O)Nc2ccc(Cl)cc2)c1,0.7,38.5*,64.8*,19.0,81.7*,6.8,12.1
CCn1c(CC(=O)Nc2ccccc2F)nnc1SCC(=O)Nc1nncs1,3.8,-1.3,3.0,8.9,.,.,.
CCCCNC(=O)C[C@H]1C[C@@]2(C(=O)OC)C(=C[C@H](COCc3ccccc3)O[C@@H]2C)N(Cc2ccc3c(c2)OCO3)C1=O,2.6,.,.,-5.2,.,.,.
COC(=O)c1ccc2c(c1)C(C)(C)C(/C=C/c1ccc(O)cc1)=[N+]2C,-9.7,47.6*,41.4*,2.8,61.8*,-16.9,35.1*
O=[N+]([O-])c1ccc2[nH]nc(-c3ccccc3)c2c1,2.4,-3.9,4.3,-4.7,.,.,.
O=C(NCc1ccccc1)C(c1ccc(-c2ccccc2)cc1)n1c(=O)c(-c2cc3ccccc3[nH]2)nc2ccccc21 (stereo not drawn),5.4,8.9,3.3,5.7,.,.,.
COc1ccc(C2Nc3ccccc3C(=O)N2O)cc1CN1CCOCC1 (stereo not drawn),-7.3,-12.5,1.5,0.5,.,.,.
COc1ncc(-c2ccc(N3C(c4ccsc4)=Cc4ccc(F)cc4C3CC(=O)c3ccco3)cc2)cn1 (stereo not drawn),-11.8,0.6,-0.3,-3.2,.,.,.
CN(C)c1ccc(-c2[nH][nH]c(=O)c2NC(=O)c2ccccn2)cc1,-10.6,5.6,3.4,9.3,.,.,.
O=C(O)CN1C(=O)/C(=C\c2cc(Br)ccc2OCc2ccccc2Cl)SC1=S,-24.1,37.8*,-1.5,0.0,25.8,7.8,1.7
Cc1ccc(C2=NOC(=O)/C2=C\C=C\c2ccccc2)cc1,0.4,35.1*,15.2,6.5,102.7*,2.8,8.2
Cc1ccc(C2c3c(n[nH]c3C)C(=O)N2c2ccccc2)cc1 (stereo not drawn),-4.7,.,.,-1.3,.,.,.
COc1ccccc1N(CC(=O)NCc1ccco1)S(=O)(=O)c1ccc(C)cc1,-0.2,43.8*,-25.4,5.6,61.6*,27.9*,6.3
COC(=O)[C@]1(C)N[C@H](CN(C)C(=O)c2ccc(C)cc2)[C@@H]2C(=O)N(Cc3ccccc3)C(=O)[C@@H]21,-3.0,-1.9,3.5,8.4,.,.,.
COC(=O)C1[C@H]2C(=O)N(Cc3cccs3)C[C@]23C=C[C@H]1O3 (stereo partly drawn),-7.2,6.6,4.3,6.1,.,.,.
CN(C)c1ccc(/C=C/c2ccc3ccccc3n2)cc1,.,50.1*,79.0,.,87.8*,-20.1,17.1*
CN(CC(=O)Nc1ccccc1Cl)C(=O)COC(=O)c1ccc([N+](=O)[O-])s1,-3.2,11.5,3.7,1.3,.,.,.
Oc1c(CN2CCCC(C(F)(F)F)C2)cc(Cl)c2ccccc12 (stereo not drawn),6.1,1.3,0.9,-0.9,.,.,.
O=C(O)CSc1cc(C(=O)c2ccccc2O)cn2c(=O)c3c(-c4ccccc4)csc3nc12,-2.9,9.6,4.2,-13.6,.,.,.
CN1CCN(NC(=O)c2cn(-c3ccccc3)nc2-c2cccs2)CC1,2.8,-4.2,-2.2,-0.3,.,.,.
O=C1NC[C@@H](CCCCN2CCN(CCC3CCCCC3)C(=O)C2=O)N(CC2CCCCC2)C1=O,-2.3,-3.0,1.4,-3.2,.,.,.
